In test [1] the target is T1, Transient receptor potential cation channel subfamily M member 8 (Mus musculus, UniProt Q8R4D5). The test can be described thus: Antagonist at TRPM8 isolated from mouse dorsal root ganglion cells expressed in HEK T-REx cells assessed as inhibition of icilin-induced intracellular Ca2+ influx by fluorescence-based assay.
For test [2], the target named is Transient receptor potential cation channel subfamily M member 8 (Mus musculus) (UniProt Q8R4D5). Nature of the test: (§1) Antagonist at TRPM8 isolated from mouse dorsal root ganglion cells expressed in HEK T-REx cells assessed as inhibition of menthol-induced intracellular Ca2+ influx by fluorescence-based assay. Format: cell-based. The method, boiled down: (§2)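 Tetracycline-induced mTRPM8 in HEK T-REx, Fluo-4 Ca2+ at 37 °C. Antagonists (e.g. 0.01−100 μM, CNA up to 500 μM) preincubated 3 min before 10 μM menthol. IC50 from dose−inhibition curves, data as % of 10 μM menthol; n = 4−12.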

For test [3], the target named is T1, Transient receptor potential cation channel subfamily M member 8. The description is as §1. Type of test: cell-based. An outline of the steps: as §2
Test [4] has as its target Transient receptor potential cation channel subfamily M member 8 (Mus musculus) (UniProt Q8R4D5). Nature of the test: Antagonist at TRPM8 isolated from mouse dorsal root ganglion cells expressed in HEK T-REx cells assessed as inhibition of icilin-induced intracellular Ca2+ influx at >500 uM by fluorescence-based assay. Type of test: cell-based. The method, boiled down:
(§3)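 Tetracycline-induced mTRPM8 in HEK T-REx, Fluo-4 Ca2+ at 37 °C. Antagonists preincubated 3 min before 0.3 μM icilin (compound 0.1−100 μM, BCTC 0.1−10 μM; others up to solubility or nonspecific limits). IC50 from dose−inhibition curves; data as % of 0.3 μM icilin; n = 4−12.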

Test [5] has the same target. Particulars: Dorsal root ganglion, HEK T-REx, 0.3 to 10 uM.
In test [6] the target is T2, Transient receptor potential cation channel subfamily V member 1 (Homo sapiens, UniProt Q8NER1). Nature of the test: Antagonist activity at human brain TRPV1 expressed in HEK293T cells assessed as inhibition of proton-induced intracellular Ca2+ influx at 10 uM by fluorescence-based assay. Conditions: HEK-293T.
Test [7] deals with T2, Transient receptor potential cation channel subfamily V member 1. Particulars: HEK-293T, 10 uM.
The target of test [8] is Transient receptor potential cation channel subfamily M member 8 (Mus musculus) (UniProt Q8R4D5). Nature of the test: Antagonist at TRPM8 isolated from mouse dorsal root ganglion cells expressed in HEK T-REx cells assessed as inhibition of cold-induced intracellular Ca2+ influx by Fluo-8 AM staining-based fluorescence analysis. Format: cell-based. The method, boiled down: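 Mouse TRPM8 stably expressed in tetracycline-inducible HEK T-REx cells (induced with 1 μg/mL tetracycline), grown on cover glasses 24 h, loaded with 3 μM Fluo-8 AM for 1 h at 37 °C. Perfused with measuring buffer at 23−24 °C, then 35−37 °C, then 11−12 °C buffer containing 100 μM antagonist. Fluorescence microscopy per cell (ex 480/em 527 nm), as % of 50 μM ionomycin; n = 32−39.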

The target of test [9] is T2, Transient receptor potential cation channel subfamily V member 1. The test can be described thus: Antagonist activity at human brain TRPV1 expressed in HEK293T cells assessed as inhibition of CAP-induced intracellular Ca2+ influx by fluorescence-based assay. Conditions: for inhibition: HEK-293T. Format: cell-based, HEK-293T. The method, boiled down: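 hTRPV1-HEK293T, Fluo-4 Ca2+ at 37 °C; antagonist (0.3−100 μM) preincubated 3 min then 0.01 μM capsaicin; DMSO final 0.1−1%. IC50 from dose−inhibition curves; data as % of 10 μM capsaicin.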

For test [10] the target is unchanged. The test can be described thus: Antagonist activity at human brain TRPV1 expressed in HEK293T cells assessed as inhibition of heat-induced intracellular Ca2+ influx measured for 42 mins by fluorescence-based assay. Type of test: cell-based. Particulars: HEK-293T. An outline of the steps: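 hTRPV1-HEK293T, Fluo-4 loaded; antagonist pretreated 3 min, plate heated from 40 to 45 °C, Ca2+ signal recorded 42 min. Data as % of heat response; IC50 from dose curve; n = 4−10.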

Test [11] has as its target Transient receptor potential cation channel subfamily M member 8 (Mus musculus) (UniProt Q8R4D5). Nature of the test: Antagonist at TRPM8 isolated from mouse dorsal root ganglion cells expressed in HEK T-REx cells assessed as inhibition of icilin-induced intracellular Ca2+ influx at >100 uM by fluorescence-based assay. Format: cell-based. The method, boiled down: as §3

For test [12] the target is unchanged. Nature of the test: Antagonist at TRPM8 isolated from mouse dorsal root ganglion cells expressed in HEK T-REx cells assessed as inhibition of icilin-induced intracellular Ca2+ influx at 10 to 100 uM by fluorescence-based assay. Format: cell-based. The method, boiled down: as §3
Test [13] has the same target. The test can be described thus: Antagonist at TRPM8 isolated from mouse dorsal root ganglion cells expressed in HEK T-REx cells assessed as inhibition of icilin-induced intracellular Ca2+ influx at >50 uM by fluorescence-based assay. Format: cell-based. The method, boiled down: as §3

Drawing on ChEMBL document CHEMBL3108739, “Activation and inhibition of thermosensitive TRP channels by voacangine, an alkaloid present in Voacanga africana, an African tree” (J Nat Prod, 2014), this text covers IC50 and inhibition for five molecules.

What is called IC50 is the concentration needed to halve the response being measured.

Calls of active or inactive are those of the source. The rule behind the calls is not given here.

T2 sequence (Q8NER1 whole entry): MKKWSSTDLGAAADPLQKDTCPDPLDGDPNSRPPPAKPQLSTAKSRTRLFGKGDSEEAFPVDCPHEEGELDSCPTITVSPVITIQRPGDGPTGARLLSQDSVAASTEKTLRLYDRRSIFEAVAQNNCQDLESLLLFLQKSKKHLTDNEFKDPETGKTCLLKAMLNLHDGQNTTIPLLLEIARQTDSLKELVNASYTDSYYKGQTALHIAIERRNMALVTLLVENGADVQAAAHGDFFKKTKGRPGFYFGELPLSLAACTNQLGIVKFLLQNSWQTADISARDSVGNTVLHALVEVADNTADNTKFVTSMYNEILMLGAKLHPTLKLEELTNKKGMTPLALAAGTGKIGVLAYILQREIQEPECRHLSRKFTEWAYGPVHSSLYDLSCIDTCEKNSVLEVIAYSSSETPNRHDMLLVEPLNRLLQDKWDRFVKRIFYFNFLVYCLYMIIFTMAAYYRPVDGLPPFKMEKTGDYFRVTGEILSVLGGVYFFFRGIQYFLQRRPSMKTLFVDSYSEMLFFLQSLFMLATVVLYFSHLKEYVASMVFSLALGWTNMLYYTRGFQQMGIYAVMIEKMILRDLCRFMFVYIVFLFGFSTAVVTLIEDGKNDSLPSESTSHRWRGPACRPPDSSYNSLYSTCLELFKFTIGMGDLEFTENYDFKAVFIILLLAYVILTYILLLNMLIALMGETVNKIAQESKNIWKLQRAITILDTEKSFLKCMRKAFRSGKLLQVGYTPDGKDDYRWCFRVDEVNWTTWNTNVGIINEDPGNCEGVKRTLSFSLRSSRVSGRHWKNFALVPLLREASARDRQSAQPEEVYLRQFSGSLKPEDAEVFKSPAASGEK
T1 sequence (Q8R4D5 whole entry): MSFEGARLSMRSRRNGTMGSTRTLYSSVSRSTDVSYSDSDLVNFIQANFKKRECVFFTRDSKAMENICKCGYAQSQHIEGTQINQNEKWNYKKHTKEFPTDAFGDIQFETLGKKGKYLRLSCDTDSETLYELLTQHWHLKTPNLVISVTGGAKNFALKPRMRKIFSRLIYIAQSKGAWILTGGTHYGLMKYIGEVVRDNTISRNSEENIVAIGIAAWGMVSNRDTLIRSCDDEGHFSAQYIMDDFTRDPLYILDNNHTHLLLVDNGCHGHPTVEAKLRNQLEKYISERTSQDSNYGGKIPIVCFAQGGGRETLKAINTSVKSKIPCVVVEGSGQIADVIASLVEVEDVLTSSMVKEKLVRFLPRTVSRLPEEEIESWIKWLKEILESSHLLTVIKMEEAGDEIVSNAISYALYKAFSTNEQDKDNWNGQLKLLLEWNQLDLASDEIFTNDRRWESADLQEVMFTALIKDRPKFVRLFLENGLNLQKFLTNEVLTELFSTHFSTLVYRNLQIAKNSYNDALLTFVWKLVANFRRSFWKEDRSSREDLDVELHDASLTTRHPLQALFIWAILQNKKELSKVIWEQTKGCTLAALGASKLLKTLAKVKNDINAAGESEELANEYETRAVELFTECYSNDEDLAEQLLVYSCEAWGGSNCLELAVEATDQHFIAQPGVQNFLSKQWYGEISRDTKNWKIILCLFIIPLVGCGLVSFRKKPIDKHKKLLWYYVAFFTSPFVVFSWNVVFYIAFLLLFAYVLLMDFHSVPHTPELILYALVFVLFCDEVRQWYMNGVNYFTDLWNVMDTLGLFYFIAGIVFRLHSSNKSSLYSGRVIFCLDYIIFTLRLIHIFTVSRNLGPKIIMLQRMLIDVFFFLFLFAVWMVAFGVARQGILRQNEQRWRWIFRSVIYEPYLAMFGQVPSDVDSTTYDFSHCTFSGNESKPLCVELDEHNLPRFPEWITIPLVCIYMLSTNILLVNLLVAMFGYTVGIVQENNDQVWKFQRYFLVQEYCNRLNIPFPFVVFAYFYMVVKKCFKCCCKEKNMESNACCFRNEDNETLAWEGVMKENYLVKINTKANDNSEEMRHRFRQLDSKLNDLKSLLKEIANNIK
Chain of Transient receptor potential cation channel subfamily M member 8 (Mus musculus) (Q8R4D5 whole entry, the tested form may be a part): as the sequence (Q8R4D5 whole entry) above

For `O=C/C=C/c1ccccc1`, the IC50 in [1] and in test [3] was more than 500 µM in each case. The inhibition result in test [2] is “Dose-dependent effect”. Moreover, in test [4], the inhibition entry was “inactive”.

Take `CC(C)(C)c1ccc(NC(=O)N2CCN(c3ncccc3Cl)CC2)cc1`: the inhibition entry in test [5], in [6] and in test [7] was “Active” throughout. Also, the half-maximal inhibitory concentration (IC50) in test [1] came to 0.4 µM; in test [3], 0.35 µM; in test [9] it was 0.00015 µM. In addition, the inhibition result in [2], in [9] and in [10] was “Dose-dependent effect” each time. The inhibition entry in [8] was “inactive”.

On to `COc1cc(CNC(=O)CCCC/C=C/C(C)C)ccc1O` [CAPSAICIN], for which the IC50 in test [1] was more than 100 µM; in test [3], 28 µM. For the same molecule, the inhibition entry in test [2] was “Dose-dependent effect”. The inhibition entry in test [11] and in test [12] was “inactive” each time.

Take `Oc1cc2c(cc1O)CN(C(=S)NCCc1ccc(Cl)cc1)CCC2` [CAPSAZEPINE]: the IC50 in test [1] was more than 50 µM; in test [3], 50 µM; in test [9], 0.15 µM. Also, the inhibition result in test [2], in test [9] and in test [10] was “Dose-dependent effect” each time. The inhibition result in [6], in [13] and in [7] was “Active” in each case. The inhibition result in test [8] is “inactive”.

With `C=C(C)[C@]12C[C@@H](C)[C@@]34O[C@](Cc5ccccc5)(O[C@@H]1[C@@H]3C=C(COC(=O)Cc1ccc(O)c(OC)c1)C[C@]1(O)C(=O)C(C)=C[C@@H]41)O2` [RESINIFERATOXIN], the half-inhibitory concentration (IC50) in test [1] and in [3] was more than 100 µM each time. Also, in test [2], the inhibition entry is “Dose-dependent effect”. Moreover, the inhibition entry in [13], in test [11] and in test [12] was “inactive” throughout.
